Laboratory results taken from ChEMBL document CHEMBL3603784, “Novel hybrids of 3-n-butylphthalide and edaravone: Design, synthesis and evaluations as potential anti-ischemic stroke agents” (2015).
Activity calls are given as the source filed them. No cut-off for these calls is given here.

How the values were obtained:
[1] = Neuroprotective activity against H2O2-induce cell damage in rat PC12 cells assessed as cell viability at 10 uM preincubated for 1 hr followed by H2O2 induction measured after 3 hrs by MTT assay (reference value: 50.85%); assay type: functional; conditions: PC-12, read-out: Activity
[2] = Antiplatelet activity in rabbit platelet rich plasma assessed as inhibition of arachidonic acid-induced platelet aggregation at 0.1 mM preincubated for 5 mins followed by arachidonic acid addition measured after 5 mins by Born's turbidimetric method relative to control; assay type: functional; conditions: Oryctolagus cuniculus
Procedure, shortened: (§1)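 Rabbit PRP was taken from centrifugation supernatant, and PPP was obtained at 3000 rpm for 10 min. PRP was pretreated in duplicate with test agent or vehicle for 5 min at 37 °C, then given ADP (10 µM) or AA (1 mM). Aggregation was followed turbidimetrically by optical density. Results are % inhibition versus vehicle-treated, inducer-exposed samples, n = 6, mean ± SD.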

[3] = Antiplatelet activity in rabbit platelet rich plasma assessed as inhibition of ADP-induced platelet aggregation at 0.1 mM preincubated for 5 mins followed by ADP addition measured after 5 mins by Born's turbidimetric method relative to control; assay type: functional; conditions: Oryctolagus cuniculus; procedure, shortened: as §1
[4] = test system: PC-12; assay: Antioxidant activity in rat PC12 cells assessed as reduction of NADH-mediated superoxide anion radical formation at 10 uM preincubated for 1 hr followed by NADH addition by NBT assay; assay type: functional
Procedure, shortened: (§2)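 PC12 cells were cultured as for the other PC12 assays and pretreated in triplicate for 1 h. Each tube then received DMSO, 468 µM NADH and 300 µM NBT. Superoxide activity was read by NBT assay, with DMSO used to fully dissolve the formazan.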

[5] = test system: PC-12; assay: Antioxidant activity in rat PC12 cells assessed as reduction of H2O2/Fe2+-mediated hydroxyl radical formation at 10 uM preincubated for 1 hr followed by H2O2/Fe2+ addition by Griess assay; assay type: functional
Procedure, shortened: (§3)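 PC12 cells grown in DMEM with 10% heat-inactivated horse serum, 5% FBS, 1.0 mM sodium pyruvate, penicillin/streptomycin, 37 °C, 5% CO2. Cells pretreated in triplicate for 1 h, then exposed to 1 mM H2O2/20 µM Fe2+ (pH 7.4). After a medium change, cells were collected in 0.5 mL phosphate buffer (pH 7.4). Hydroxyl radical activity was read by Griess assay.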

[6] = Neuroprotective activity against H2O2-induce cell damage in rat PC12 cells assessed as cell viability at 1 uM preincubated for 1 hr followed by H2O2 induction measured after 3 hrs by MTT assay (reference value: 50.85%); assay type: functional; conditions: PC-12, read-out: Activity
[7] = test system: PC-12; assay: Neuroprotective activity against H2O2-induce cell damage in rat PC12 cells assessed as cell viability at 10 uM preincubated for 1 hr followed by H2O2 induction measured after 3 hrs by MTT assay; assay type: functional, cell-based
[8] = test system: PC-12; assay: Antioxidant activity in rat PC12 cells assessed as reduction of NADH-mediated superoxide anion radical formation at 10 uM preincubated for 1 hr followed by NADH addition by NBT assay in presence of edaravone; assay type: functional; procedure, shortened: as §2
[9] = Antiplatelet activity in rabbit platelet rich plasma assessed as inhibition of ADP-induced platelet aggregation at 0.1 mM preincubated for 5 mins followed by ADP addition measured after 5 mins by Born's turbidimetric method in presence of edaravone relative to control; assay type: functional; conditions: Oryctolagus cuniculus; procedure, shortened: as §1
[10] = test system: PC-12; assay: Antioxidant activity in rat PC12 cells assessed as reduction of H2O2/Fe2+-mediated hydroxyl radical formation at 10 uM preincubated for 1 hr followed by H2O2/Fe2+ addition by Griess assay in presence of edaravone; assay type: functional; procedure, shortened: as §3
[11] = Antiplatelet activity in rabbit platelet rich plasma assessed as inhibition of arachidonic acid-induced platelet aggregation at 0.1 mM preincubated for 5 mins followed by arachidonic acid addition measured after 5 mins by Born's turbidimetric method in presence of edaravone relative to control; assay type: functional; conditions: Oryctolagus cuniculus; procedure, shortened: as §1
[12] = Neuroprotective activity against H2O2-induce cell damage in rat PC12 cells assessed as cell viability at 10 uM preincubated for 1 hr followed by H2O2 induction measured after 3 hrs by MTT assay in presence of edaravone (reference value: 50.85%); assay type: functional; conditions: PC-12, read-out: Activity
[13] = test system: PC-12; assay: Antioxidant activity in rat PC12 cells assessed as reduction of NADH-mediated superoxide anion radical formation at 10 uM preincubated for 1 hr followed by NADH addition by NBT assay in presence of NBP; assay type: functional; procedure, shortened: as §2
[14] = Antiplatelet activity in rabbit platelet rich plasma assessed as inhibition of arachidonic acid-induced platelet aggregation at 0.1 mM preincubated for 5 mins followed by arachidonic acid addition measured after 5 mins by Born's turbidimetric method in presence of NBP relative to control; assay type: functional; conditions: Oryctolagus cuniculus; procedure, shortened: as §1
[15] = Neuroprotective activity against H2O2-induce cell damage in rat PC12 cells assessed as cell viability at 10 uM preincubated for 1 hr followed by H2O2 induction measured after 3 hrs by MTT assay in presence of NBP (reference value: 50.85%); assay type: functional; conditions: PC-12, read-out: Activity
[16] = Antiplatelet activity in rabbit platelet rich plasma assessed as inhibition of ADP-induced platelet aggregation at 0.1 mM preincubated for 5 mins followed by ADP addition measured after 5 mins by Born's turbidimetric method in presence of NBP relative to control; assay type: functional; conditions: Oryctolagus cuniculus; procedure, shortened: as §1
[17] = test system: PC-12; assay: Antioxidant activity in rat PC12 cells assessed as reduction of H2O2/Fe2+-mediated hydroxyl radical formation at 10 uM preincubated for 1 hr followed by H2O2/Fe2+ addition by Griess assay in presence of NBP; assay type: functional; procedure, shortened: as §3

CCCCC(OC(C)=O)c1ccccc1C(=O)Oc1cc(C)nn1-c1ccc(C)cc1 (centres undefined)
viability at 10 µM [1]: 86%
inhibition at 100 µM [2]: 20.5%
inhibition at 100 µM [3]: 21.3%

CCCCC(OC(C)=O)c1ccccc1C(=O)Oc1cc(C(F)(F)F)nn1-c1cccc(Cl)c1 (centres undefined)
inhibition at 100 µM [2]: 21.2%
inhibition at 100 µM [3]: 31.2%

CCCCC(OC(C)=O)c1ccccc1C(=O)Oc1cc(C)nn1-c1ccc(F)cc1 (centres undefined)
viability at 10 µM [1]: 93.3%
inhibition at 100 µM [2]: 59.9%
inhibition at 100 µM [3]: 31.8%
Activity [4]: 141.49 U/L
Activity [5]: 65.51 U/ml
viability at 1 µM [6]: 88.1%

CCCCC(OC(C)=O)c1ccccc1C(=O)Oc1cc(C(F)(F)F)nn1-c1ccc(OC)cc1 (centres undefined)
inhibition at 100 µM [2]: 37.7%
inhibition at 100 µM [3]: 19.9%

CCCCC(OC(C)=O)c1ccccc1C(=O)O (centres undefined)
inhibition at 100 µM [2]: 27.7%
inhibition at 100 µM [3]: 17.7%
Activity [4]: 56.1954 U/L
Activity [7]: Active
Activity [5]: 17.6015 U/ml

CCCCC(OC(C)=O)c1ccccc1C(=O)Oc1cc(C)nn1-c1ccc([N+](=O)[O-])cc1 (centres undefined)
viability at 10 µM [1]: 85.2%
inhibition at 100 µM [2]: 39.6%
inhibition at 100 µM [3]: 33.9%

CCCCC(OC(C)=O)c1ccccc1C(=O)Oc1cc(C(F)(F)F)nn1-c1ccccc1 (centres undefined)
inhibition at 100 µM [2]: 29.3%
inhibition at 100 µM [3]: 26.9%

CCCCC(OC(C)=O)c1ccccc1C(=O)Oc1cc(C(F)(F)F)nn1-c1ccc(F)cc1 (centres undefined)
inhibition at 100 µM [2]: 27.5%
inhibition at 100 µM [3]: 13.6%

CCCCC(OC(C)=O)c1ccccc1C(=O)Oc1cc(C)nn1-c1ccc(OC)cc1 (centres undefined)
inhibition at 100 µM [2]: 29.4%
inhibition at 100 µM [3]: 30.2%

CCCCC(OC(C)=O)c1ccccc1C(=O)Oc1cc(C(F)(F)F)nn1-c1ccc(C)cc1 (centres undefined)
inhibition at 100 µM [2]: 40.7%
inhibition at 100 µM [3]: 25.5%

Clc1ccccc1CN1CCc2sccc2C1 [TICLOPIDINE]
viability at 10 µM [1]: 67.2%
inhibition at 100 µM [3]: 11.5%
Activity [4]: 26.9592 U/L
Activity [5]: 15.0616 U/ml

CCCCC1OC(=O)c2ccccc21 (racemic) [RAC-3-N-BUTYLPHTHALIDE]
Activity [8]: 140.787 U/L
viability at 10 µM [1]: 71%
inhibition at 100 µM [2]: 14.1%
inhibition at 100 µM [9]: 28.1%
Activity [10]: 36.8347 U/ml
inhibition at 100 µM [3]: 22.9%
Activity [4]: 36.7429 U/L
inhibition at 100 µM [11]: 42.5%
Activity [5]: 16.2026 U/ml
viability at 10 µM [12]: 76.6%

CCCCC(OC(C)=O)c1ccccc1C(=O)Oc1cc(C)nn1-c1ccc(Cl)cc1 (centres undefined)
inhibition at 100 µM [2]: 40.3%
inhibition at 100 µM [3]: 29.3%

CCCCC(OC(C)=O)c1ccccc1C(=O)Oc1cc(C)nn1-c1ccccc1 (centres undefined)
inhibition at 100 µM [2]: 15.4%
inhibition at 100 µM [3]: 23%

CC(=O)Oc1ccccc1C(=O)O [ASPIRIN]
viability at 10 µM [1]: 77.4%
inhibition at 100 µM [2]: 16.2%
Activity [4]: 79.3793 U/L
Activity [5]: 30.6956 U/ml

CCCCC(OC(C)=O)c1ccccc1C(=O)Oc1cc(C(F)(F)F)nn1-c1ccc(Cl)cc1 (centres undefined)
viability at 10 µM [1]: 83%
inhibition at 100 µM [2]: 26.6%
inhibition at 100 µM [3]: 23.2%

CCCCC(OC(C)=O)c1ccccc1C(=O)Oc1cc(C)nn1-c1cccc(Cl)c1 (centres undefined)
inhibition at 100 µM [2]: 46.1%
inhibition at 100 µM [3]: 35.2%

CC1=NN(c2ccc(F)cc2)C(=O)C1
inhibition at 100 µM [2]: 24.3%
inhibition at 100 µM [3]: 13.5%
Activity [4]: 117.579 U/L
Activity [7]: Active
Activity [5]: 31.7447 U/ml

CC1=NN(c2ccccc2)C(=O)C1 [EDARAVONE]
viability at 10 µM [1]: 76.9%
inhibition at 100 µM [2]: 25.5%
inhibition at 100 µM [3]: 24.8%
Activity [13]: 140.787 U/L
inhibition at 100 µM [14]: 42.5%
Activity [4]: 97.6942 U/L
viability at 10 µM [15]: 76.6%
inhibition at 100 µM [16]: 28.1%
Activity [5]: 25.2753 U/ml
Activity [17]: 36.8347 U/ml

CCCCC(OC(C)=O)c1ccccc1C(=O)Oc1cc(C(F)(F)F)nn1-c1ccc([N+](=O)[O-])cc1 (centres undefined)
viability at 10 µM [1]: 87.3%
inhibition at 100 µM [2]: 21.3%
inhibition at 100 µM [3]: 15.4%
